Tests used:
[1] = Biodistribution in Stomach of athymic mouse xenografted with human SJSA-1 cells at 166.5 kBq, iv after 24 hrs by automated gamma counting method; assay type: ADME, organism-based; details: in vivo
Summary of the method: (§1)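 Athymic mice bearing flank SJSA-1 xenografts received 125I-SIB-labeled peptide (166.5 kBq, 100 μL) by tail vein; groups of five per time point. Tumor, blood and organs were taken at 0.5–24 h and counted by gamma counter; values expressed as %ID/g.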

[2] = Drug uptake in MDM2-amplified human SJSA-1 cells expressing wild type p53 at 5 to 50 uM incubated for 30 mins; assay type: ADME, cell-based; details: sjsa-1, 0.5 h, dose 5-50 µM
Summary of the method: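 For uptake kinetics, SJSA-1 cells in serum-free RPMI-1640 were incubated 30–120 min with 125I-labeled peptide, with or without 50 μM unlabeled parent peptide. Cells were washed with PBS and lysed, and uptake was normalized to protein (%/mg protein). Triplicates, mean ± SD.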

[3] = Biodistribution in Tumor of athymic mouse xenografted with human SJSA-1 cells at 166.5 kBq, iv after 6 hrs by automated gamma counting method; assay type: ADME, organism-based, Neoplasm; details: in vivo; summary of the method: as §1
[4] = Biodistribution in Blood of athymic mouse xenografted with human SJSA-1 cells at 166.5 kBq, iv after 6 hrs by automated gamma counting method; assay type: ADME, organism-based; details: in vivo
Summary of the method: (§2)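 125I-labeled peptide (166.5 kBq in 100 μL) was injected via tail vein into athymic mice bearing flank SJSA-1 xenografts, n = 5 per time point. Tumors, blood and major organs were gamma-counted at 0.5, 2, 6 and 24 h post-injection. Values are %ID/g.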

[5] = Biodistribution in Small intestine of athymic mouse xenografted with human SJSA-1 cells at 166.5 kBq, iv after 6 hrs by automated gamma counting method; assay type: ADME, organism-based; details: in vivo; summary of the method: as §2
[6] = Biodistribution in Bone of athymic mouse xenografted with human SJSA-1 cells at 166.5 kBq, iv after 30 mins by automated gamma counting method; assay type: ADME, organism-based, Bone element; details: in vivo, 0.5 h; summary of the method: as §2
[7] = Biodistribution in Small intestine of athymic mouse xenografted with human SJSA-1 cells at 166.5 kBq, iv after 24 hrs by automated gamma counting method; assay type: ADME, organism-based; details: in vivo; summary of the method: as §2
[8] = Drug uptake in MDM2-amplified human SJSA-1 cells expressing wild type p53 at 5 to 50 uM incubated for 1 hr; assay type: ADME, cell-based; details: sjsa-1, 1 h, dose 5-50 µM
Summary of the method: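 SJSA-1 cells (MDM2-amplified, wild-type p53) in 24-well plates were incubated 1 h with 125I-labeled peptide in serum-free RPMI-1640, with or without unlabeled parent peptide (5–50 μM) for blocking. They were then washed three times with PBS and lysed; retained activity was normalized to well protein (%/mg protein). Triplicates, mean ± SD.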

[9] = Biodistribution in Heart of athymic mouse xenografted with human SJSA-1 cells at 166.5 kBq, iv after 2 hrs by automated gamma counting method; assay type: ADME, organism-based; details: in vivo; summary of the method: as §2
[10] = Biodistribution in Kidney of athymic mouse xenografted with human SJSA-1 cells at 166.5 kBq, iv after 24 hrs by automated gamma counting method; assay type: ADME, organism-based; details: in vivo; summary of the method: as §2
[11] = Biodistribution in Small intestine of athymic mouse xenografted with human SJSA-1 cells at 166.5 kBq, iv after 2 hrs by automated gamma counting method; assay type: ADME, organism-based; details: in vivo; summary of the method: as §2
[12] = Biodistribution in Lung of athymic mouse xenografted with human SJSA-1 cells at 166.5 kBq, iv after 6 hrs by automated gamma counting method; assay type: ADME, organism-based; details: in vivo; summary of the method: as §2
[13] = Biodistribution in Skin of athymic mouse xenografted with human SJSA-1 cells at 166.5 kBq, iv after 30 mins by automated gamma counting method; assay type: ADME, organism-based, Skin of body; details: in vivo, 0.5 h; summary of the method: as §2
[14] = Biodistribution in Skin of athymic mouse xenografted with human SJSA-1 cells at 166.5 kBq, iv after 24 hrs by automated gamma counting method; assay type: ADME, organism-based, Skin of body; details: in vivo; summary of the method: as §2
[15] = Biodistribution in Kidney of athymic mouse xenografted with human SJSA-1 cells at 166.5 kBq, iv after 6 hrs by automated gamma counting method; assay type: ADME, organism-based; details: in vivo; summary of the method: as §2
[16] = Biodistribution in Liver of athymic mouse xenografted with human SJSA-1 cells at 166.5 kBq, iv after 24 hrs by automated gamma counting method; assay type: ADME, organism-based; details: in vivo; summary of the method: as §2
[17] = Biodistribution in Liver of athymic mouse xenografted with human SJSA-1 cells at 166.5 kBq, iv after 30 mins by automated gamma counting method; assay type: ADME, organism-based; details: in vivo, 0.5 h; summary of the method: as §2
[18] = Biodistribution in Spleen of athymic mouse xenografted with human SJSA-1 cells at 166.5 kBq, iv after 30 mins by automated gamma counting method; assay type: ADME, organism-based; details: in vivo, 0.5 h; summary of the method: as §2
[19] = Biodistribution in Muscle of athymic mouse xenografted with human SJSA-1 cells at 166.5 kBq, iv after 2 hrs by automated gamma counting method; assay type: ADME, organism-based, Muscle tissue; details: in vivo; summary of the method: as §2
[20] = Biodistribution in Kidney of athymic mouse xenografted with human SJSA-1 cells at 166.5 kBq, iv after 30 mins by automated gamma counting method; assay type: ADME, organism-based; details: in vivo, 0.5 h; summary of the method: as §2
[21] = Biodistribution in Small intestine of athymic mouse xenografted with human SJSA-1 cells at 166.5 kBq, iv after 30 mins by automated gamma counting method; assay type: ADME, organism-based; details: in vivo, 0.5 h; summary of the method: as §2
[22] = Biodistribution in Blood of athymic mouse xenografted with human SJSA-1 cells at 166.5 kBq, iv after 30 mins by automated gamma counting method; assay type: ADME, organism-based; details: in vivo, 0.5 h; summary of the method: as §2
[23] = Biodistribution in Liver of athymic mouse xenografted with human SJSA-1 cells at 166.5 kBq, iv after 6 hrs by automated gamma counting method; assay type: ADME, organism-based; details: in vivo; summary of the method: as §2
[24] = Biodistribution in Spleen of athymic mouse xenografted with human SJSA-1 cells at 166.5 kBq, iv after 6 hrs by automated gamma counting method; assay type: ADME, organism-based; details: in vivo; summary of the method: as §2
[25] = Biodistribution in Thyroid of athymic mouse xenografted with human SJSA-1 cells at 166.5 kBq, iv after 30 mins by automated gamma counting method; assay type: ADME, organism-based, Thyroid gland; details: in vivo, 0.5 h; summary of the method: as §1
[26] = Drug uptake in MDM2-amplified human SJSA-1 cells expressing wild type p53 assessed as released into supernatant incubated for 0.5 hrs subsequently re-incubating the cells with fresh medium for up to 2 hrs; assay type: ADME, cell-based; details: sjsa-1, 0.5 h
Summary of the method: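 SJSA-1 cells were loaded with 125I-labeled peptide for 1 h, then reincubated in fresh medium for 0.5–2 h. Cell-retained activity and cumulative release into the supernatant were expressed as percentage of initially bound activity.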

[27] = Biodistribution in Bone of athymic mouse xenografted with human SJSA-1 cells at 166.5 kBq, iv after 6 hrs by automated gamma counting method; assay type: ADME, organism-based, Bone element; details: in vivo; summary of the method: as §2
[28] = Stability in human serum assessed as intact peptide level at 37 degC incubated for 72 hrs by RP-HPLC analysis; assay type: ADME, cell-free; details: read-out: Drug uptake
Summary of the method: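 125I-labeled peptide was incubated in human serum at 37 °C for up to 72 h. Aliquots were run by RP-HPLC (RP-18 column, ethanol/0.05 M sodium acetate pH 5.5 gradient, 1 mL/min), and intact peptide was expressed as percentage of injected activity.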

[29] = Biodistribution in Large intestine of athymic mouse xenografted with human SJSA-1 cells at 166.5 kBq, iv after 24 hrs by automated gamma counting method; assay type: ADME, organism-based; details: in vivo; summary of the method: as §2
[30] = Biodistribution in Heart of athymic mouse xenografted with human SJSA-1 cells at 166.5 kBq, iv after 6 hrs by automated gamma counting method; assay type: ADME, organism-based; details: in vivo; summary of the method: as §2
[31] = Biodistribution in Muscle of athymic mouse xenografted with human SJSA-1 cells at 166.5 kBq, iv after 30 mins by automated gamma counting method; assay type: ADME, organism-based, Muscle tissue; details: in vivo, 0.5 h; summary of the method: as §2
[32] = Biodistribution in Heart of athymic mouse xenografted with human SJSA-1 cells at 166.5 kBq, iv after 24 hrs by automated gamma counting method; assay type: ADME, organism-based; details: in vivo; summary of the method: as §2

A Drug uptake [1] of 0.84 % ID/g, a Drug uptake [2] of 104 %/mg protein and a Drug uptake [3] of 2.11 % ID/g were found for `CC(=O)NC(CCCCNC(=O)c1cccc([125I])c1)C(=O)NCCCCCC(=O)N[C@H](C(=O)N[C@@H](CO)C(=O)N[C@@H](Cc1ccccc1)C(=O)N[C@@]1(C)CCCCCC/C=C/CCC[C@@](C)(C(=O)N[C@@H](CCC(=O)O)C(=O)N[C@@H](CC(N)=O)C(=O)N[C@@H](Cc2ccccc2)C(N)=O)NC(=O)[C@H](CC(C)C)NC(=O)[C@H](CC(C)C)NC(=O)[C@H](C)NC(=O)[C@H](Cc2c[nH]c3ccccc23)NC(=O)[C@H](Cc2ccc(O)cc2)NC(=O)[C@H](CCC(=O)O)NC1=O)[C@@H](C)O` (some centres not stated) in this work. It also gave a Drug uptake [4] of 5.12 % ID/g, a Drug uptake [5] of 3.84 % ID/g and a Drug uptake [6] of 0.38 % ID/g. For the same compound, the Drug uptake [7] was 0.86 % ID/g, the Drug uptake [8] was 12.4% and the Drug uptake [9] was 2.44 % ID/g. It also gave a Drug uptake [10] of 0.63 % ID/g, a Drug uptake [11] of 2.17 % ID/g and a Drug uptake [12] of 2.49 % ID/g. It also gave a Drug uptake [13] of 0.57 % ID/g, a Drug uptake [14] of 0.52 % ID/g and a Drug uptake [15] of 2.5 % ID/g. The Drug uptake [16] was 4.72 % ID/g, the Drug uptake [17] was 13.52 % ID/g and the Drug uptake [18] was 1.29 % ID/g. It also gave a Drug uptake [19] of 0.24 % ID/g, a Drug uptake [20] of 3.06 % ID/g and a Drug uptake [21] of 0.43 % ID/g. It also gave a Drug uptake [22] of 8.33 % ID/g, a Drug uptake [23] of 11.41 % ID/g and a Drug uptake [24] of 1.99 % ID/g. For the same compound, the Drug uptake [25] was 0.89 % ID/g, the Drug uptake [26] was 16.9% and the Drug uptake [27] was 0.29 % ID/g. For the same compound, the remaining at 72 h [28] was 96%, the Drug uptake [29] was 1.87 % ID/g and the Drug uptake [30] was 2.14 % ID/g. It also gave a Drug uptake [31] of 0.16 % ID/g and a Drug uptake [32] of 0.37 % ID/g.
